Measurements collected from several papers.
Each line is one published result; the experiments were not run side by side.
Target: Ephrin type-A receptor 8 (EPHA8, Homo sapiens, UniProt P29322)
Sequence (P29322 28-1005, as in one of the studies): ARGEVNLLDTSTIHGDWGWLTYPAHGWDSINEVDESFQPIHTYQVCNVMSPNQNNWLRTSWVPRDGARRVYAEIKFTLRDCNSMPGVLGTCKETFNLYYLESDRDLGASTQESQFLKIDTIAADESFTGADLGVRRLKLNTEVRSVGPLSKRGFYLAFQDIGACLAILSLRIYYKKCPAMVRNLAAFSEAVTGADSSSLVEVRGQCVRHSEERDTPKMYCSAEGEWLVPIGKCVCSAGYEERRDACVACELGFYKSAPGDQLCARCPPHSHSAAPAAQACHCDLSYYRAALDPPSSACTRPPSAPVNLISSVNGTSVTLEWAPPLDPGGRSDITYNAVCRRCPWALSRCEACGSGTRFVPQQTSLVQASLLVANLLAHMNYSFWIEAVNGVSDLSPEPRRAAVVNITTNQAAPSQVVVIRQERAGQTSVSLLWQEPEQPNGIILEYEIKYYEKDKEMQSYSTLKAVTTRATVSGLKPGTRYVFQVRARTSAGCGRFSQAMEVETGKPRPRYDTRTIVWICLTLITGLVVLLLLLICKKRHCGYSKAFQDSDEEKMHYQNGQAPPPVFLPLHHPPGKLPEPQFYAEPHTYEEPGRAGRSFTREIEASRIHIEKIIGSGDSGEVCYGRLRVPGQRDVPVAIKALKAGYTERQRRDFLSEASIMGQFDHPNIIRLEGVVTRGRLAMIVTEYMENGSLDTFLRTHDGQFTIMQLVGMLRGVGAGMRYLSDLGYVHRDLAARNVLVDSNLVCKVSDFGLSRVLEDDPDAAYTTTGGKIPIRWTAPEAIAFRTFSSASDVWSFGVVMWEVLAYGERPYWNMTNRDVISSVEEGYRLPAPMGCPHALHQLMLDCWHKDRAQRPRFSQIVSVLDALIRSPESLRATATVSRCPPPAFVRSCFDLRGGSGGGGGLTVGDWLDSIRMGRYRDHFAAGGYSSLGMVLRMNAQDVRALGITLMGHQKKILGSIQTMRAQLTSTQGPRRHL

N#CCCc1ccc2c(c1)-c1[nH]c3ccc([N+](=O)[O-])cc3c1CC(=O)N2 has a remaining signal of 105% (cell-free assay; 0.5 µM).
CCCOc1ccc(OC)c(F)c1C(=O)c1ccc(C(=O)N[C@@H]2CNC[C@H]2NC(=O)c2ccc3[nH]ncc3c2)cc1 gave a remaining activity of 95% (enzyme activity; inhibitor; 10 µM).
O=C1CCc2cc(Nc3cc(OC4CCOCC4)c([N+](=O)[O-])cc3Cl)ccc2N1 gave a remaining binding of 100% (cell-free assay; competition with immobilised ligand; 1 µM).
For CNC(=O)c1cc(Oc2ccc(NC(=O)Nc3ccc(Cl)c(C(F)(F)F)c3)cc2)ccn1, the inhibition was 23% (enzyme activity; inhibitor; 0.3 µM).
For CCCOc1ccc([C@H]2[C@H](C(=O)O)[C@@H](c3ccc4c(c3)OCO4)CN2CC(=O)Nc2c(CC)cccc2CC)cc1, the remaining binding was 98% (cell-free assay; competition with immobilised ligand; 1 µM).
Cc1ccc(Nc2nccc(N(C)c3ccc4c(C)n(C)nc4c3)n2)cc1S(N)(=O)=O has an inhibition of 81% (enzyme activity; inhibitor; 10 µM).
CCN(CC)CCNC(=O)c1c(C)[nH]c(/C=C2\C(=O)Nc3ccc(F)cc32)c1C has a remaining signal of 92.1% (cell-free assay; 0.5 µM).
O=C(Nc1cnn(-c2csc(C(=O)NC3COC3)c2)c1)Nc1c(F)cccc1Cl gave a remaining activity of 93.8% (enzyme activity; inhibitor; 5 µM).
Cc1cnc(NC2CCOCC2)nc1-n1cnc(C(=O)NC(CN)c2cc(F)cc(Cl)c2)c1 (stereo not drawn) gave a remaining activity of 95% (enzyme activity; inhibitor; radiometric; 1 µM).
For O=C(NCCCC1CCCCC1)c1ccc(CNC(=O)c2cnn(-c3ccccc3)c2C(F)(F)F)cc1, the remaining binding was 95% (cell-free assay; competition with immobilised ligand; 0.1 µM).
CC(C)(O)[C@H]1CC[C@H](Nc2ccc3ncc(-c4cccc(C(F)(F)F)c4)n3n2)CC1 has a remaining activity of 84.3% (enzyme activity; inhibitor; 1 µM).
The remaining signal of Cc1ccc(C(=O)Nc2ccc(CN3CCN(C)CC3)c(C(F)(F)F)c2)cc1C#Cc1cnc2cccnn12 is reported as 0.9% (cell-free assay; 23.5 nM).
COc1cc2ncnc(Nc3ccc(Oc4ccccc4)c(C)c3C)c2cc1OC gave an inhibition of 6% (enzyme activity; inhibitor; 1 µM).
Nc1ncnc2occ(-c3ccc(NC(=O)Nc4cc(C(F)(F)F)ccc4F)cc3)c12 gave a remaining signal of 0% (cell-free assay; 20 µM).
CC(C)(C)c1nc2c(s1)c1nc(N)ncc1c1ccc(NS(=O)(=O)c3c(F)cccc3F)c(F)c12 has a remaining activity of 95% (enzyme activity; inhibitor; radiometric; 1 µM).
The remaining binding of Cc1nc(Cc2cccc(C(F)(F)F)c2)sc1-c1ccc(C(N)=O)nc1 is reported as 100% (cell-free assay; competition with immobilised ligand; 1 µM).
COc1cc(-c2cc(-c3ccc(N4CCNCC4)cc3)cnc2C)cc(OC)c1OC has an inhibition of 3% (enzyme activity; inhibitor; 0.1 µM).
With O=C(NC[C@@H]1[C@H]2CN(C(=O)OCc3cc(C(F)(F)F)cc(C(F)(F)F)c3)C[C@@H]12)c1ccc2[nH]nnc2c1 the remaining binding was 100% (cell-free assay; competition with immobilised ligand; 1 µM).
The activity vs control of Cc1ccc(C(=O)NCc2ccsc2)cc1C#Cc1cn(C(C)C)c2ncnc(N)c12 is reported as 6% (enzyme activity; inhibitor; 1 µM).
CNC(=O)c1ccc(Nc2ncc(C(F)(F)F)c(NCc3nccnc3N(C)S(C)(=O)=O)n2)cc1 gave a remaining binding of 87% (cell-free assay; competition with immobilised ligand; 0.1 µM).
With Cc1ccc(NC(=O)c2ccc(C)c(C(F)(F)F)c2)cc1C#Cc1nn(C2CCC(O)CC2)c2ncnc(N)c12 (stereo not drawn) the remaining signal was 2% (cell-free assay; 10 µM).
